This note sets out measurements from ChEMBL document CHEMBL4814013, “Scaffold repurposing of fendiline: Identification of potent KRAS plasma membrane localization inhibitors” (Eur J Med Chem, 2021).

The subject of assay [1] is MDCK. In words: Inhibition of ASM in dog MDCK cells co-expressing recombinant full length mGFP-tagged KRAS G12V mutant and mCherry-CAAX assessed as reduction in plasma membrane localization of KRAS mutant incubated for 48 hrs by confocal microscopic analysis relative to control. To be noted: Canis lupus familiaris. In kind it is cell membranes. The method in brief: (§1)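 MDCK cells stably co-expressing mGFP-KRAS G12V or mGFP-LactC2 with mCherry-CAAX (HRAS 179–189 C181S/C184S) grown on coverslips in DMEM/10% FBS. Treated 48 h with 0.1% DMSO or graded drug, fixed in 4% paraformaldehyde, then quantitative confocal imaging. Mislocalization scored as the Manders fraction of mCherry-CAAX co-localizing with the GFP probe. IC50 and Emax from three independent experiments.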

The subject of assay [2] is MDCK. In words: Cytotoxicity against dog MDCK cells at 30 uM. In kind it is functional, cell-based. The note with it: Canis lupus familiaris.
A short description of assay [3]: Inhibition of ASM in dog MDCK cells co-expressing recombinant full length mGFP-tagged KRAS G12V mutant and mCherry-CAAX assessed as reduction in plasma membrane localization of KRAS mutant incubated for 48 hrs by confocal microscopic analysis. In kind it is cell membranes, Canis lupus familiaris. The method in brief: as §1

Active and inactive are the calls of the source. No cut-off for these calls is given here.

For `COc1ccccc1[C@@H](C)N(CC=C(c1ccccc1)c1ccccc1)CCN1CCN(C)CC1`, the Emax with MDCK [1] was determined as 0.86. For the same compound, in the assay with MDCK [2], the outcome was Active. Further, the IC50 in assay [3] was found to be 3.8 µM.
In the same order, the values of `COc1ccc([C@@H](C)N(CC=C(c2ccccc2)c2ccccc2)CCF)cc1` are 0.52, “inactive” and 10.1 µM.
For the compound `COc1ccc([C@@H](C)N(CC=C(c2ccccc2)c2ccccc2)CCN2CCNC(=O)C2)cc1`, in the assay with MDCK [1], the Emax came out at 0.81. The result in the assay on MDCK [2] was inactive. Further, the IC50 in assay [3] was 7.7 µM.
Taken in the same sequence, the figures for `CCN(CC=C(c1ccccc1)c1ccccc1)[C@H](C)c1ccc(OC)cc1` were 0.84, “inactive” and 10.6 µM.
Turning to `COc1ccc([C@@H](C)N(CC=C(c2ccccc2)c2ccccc2)CCCCN2CCN(C)CC2)cc1`, the Emax with MDCK [1] was found to be 0.81. The result with MDCK [2] was Active.
Take `COc1ccc([C@@H](C)N(C/C=C/c2ccccc2)CCN2CCN(C)CC2)cc1`: the Emax in the assay with MDCK [1] came to 0.84. Also, the result with MDCK [2] was inactive. For the same compound, the IC50 in assay [3] amounted to 14.8 µM.
Taken in the same sequence, the figures for `COc1ccc([C@@H](C)N(CC=C(c2ccccc2)c2ccccc2)CCN2CCC2)cc1` were 0.69, “Active” and 0.5 µM.
In the same order, the values of `COc1cccc([C@@H](C)N(CC=C(c2ccccc2)c2ccccc2)CCN2CCN(C)CC2)c1` are 0.75, “Active” and 2.8 µM.
`CCN(CC)CCN(CC=C(c1ccccc1)c1ccccc1)[C@H](C)c1ccc(OC)cc1`: in the assay with MDCK [1], the Emax came out at 0.89. Besides, the outcome in the assay with MDCK [2] was Active.
For the compound `COc1ccc([C@@H](C)N(CC=C(c2ccccc2)c2ccccc2)CCN2CCOCC2)cc1`, the Emax in the assay with MDCK [1] was determined as 0.86. In addition, the result in the assay with MDCK [2] was inactive. Moreover, the IC50 in assay [3] is 4.4 µM.
Taken in the same sequence, the figures for `COc1ccc([C@H](C)N(CC=C(c2ccccc2)c2ccccc2)CCN2CCN(C)CC2)cc1` were 0.83, “Active” and 1.2 µM.
Taken in the same sequence, the figures for `COc1ccc([C@@H](C)N(C)CC=C(c2ccccc2)c2ccccc2)cc1` were 0.75, “inactive” and 3.3 µM.
In the same order, the values of `C[C@H](c1ccc(F)cc1)N(CC=C(c1ccccc1)c1ccccc1)CCN1CCN(C)CC1` are 0.83, “Active” and 1.5 µM.
`C[C@H](c1ccc([N+](=O)[O-])cc1)N(CC=C(c1ccccc1)c1ccccc1)CCN1CCN(C)CC1`: the Emax in the assay on MDCK [1] was 0.62. Moreover, the outcome with MDCK [2] was Active. Besides, the IC50 in assay [3] is 5.2 µM.
Taken in the same sequence, the figures for `COc1ccc([C@@H](C)N(CC=C(c2ccccc2)c2ccccc2)CCO)cc1` were 0.72, “inactive” and 0.2 µM.
Take `COc1ccc([C@@H](C)N(CC=C(c2ccccc2)c2ccccc2)C(=O)CN2CCN(C)CC2)cc1`: the Emax in the assay on MDCK [1] worked out at 0.51. Moreover, in the assay with MDCK [2], the outcome was Active. The IC50 in assay [3] was determined as 7.1 µM.
Taken in the same sequence, the figures for `C=CCN(CC=C(c1ccccc1)c1ccccc1)[C@H](C)c1ccc(OC)cc1` were 0.47, “inactive” and 13 µM.
Taken in the same sequence, the figures for `C[C@H](c1ccccc1)N(CC=C(c1ccccc1)c1ccccc1)CCN1CCN(C)CC1` were 0.79, “Active” and 0.6 µM.
Taken in the same sequence, the figures for `COc1ccc([C@@H](C)N(CC=C(c2ccccc2)c2ccccc2)CC(=O)N2CCN(C)CC2)cc1` were 0.73, “inactive” and 1.1 µM.
Regarding `COc1ccc([C@@H](C)N(CC=C(c2ccccc2)c2ccccc2)CCN2CCNCC2)cc1`, the Emax with MDCK [1] was 0.86. The result in the assay with MDCK [2] was Active. For the same compound, the IC50 in assay [3] amounted to 1.3 µM.
In the same order, the values of `C[C@H](c1ccc(Cl)cc1)N(CC=C(c1ccccc1)c1ccccc1)CCN1CCN(C)CC1` are 0.7, “Active” and 3.8 µM.
As to `C=CCN(CCN1CCN(C)CC1)[C@H](C)c1ccc(OC)cc1`, in the assay on MDCK [1], the Emax is 0.76. Besides, the result in the assay with MDCK [2] was inactive. For the same compound, the IC50 in assay [3] stood at 59.3 µM.
In the same order, the values of `C[C@H](c1cccc(Cl)c1)N(CC=C(c1ccccc1)c1ccccc1)CCN1CCN(C)CC1` are 0.77, “Active” and 11.2 µM.
For the compound `COc1ccc([C@@H](C)N(CC=C(c2ccccc2)c2ccccc2)CCN(C)C)cc1`, the Emax in the assay with MDCK [1] stood at 0.66. For the same compound, the result in the assay on MDCK [2] was Active. For the same compound, the IC50 in assay [3] was determined as 11.2 µM.
Taken in the same sequence, the figures for `COc1ccc([C@@H](C)N(CC=C(c2ccccc2)c2ccccc2)CCN2CCCCC2)cc1` were 0.83, “Active” and 0.6 µM.
